# Test results: ChEMBL document CHEMBL1122083, “Isoxazolidine-3,5-diones as lens aldose reductase inhibitors” (J Med Chem, 1982)
# Molecular target: Aldo-keto reductase family 1 member B1 (Rattus norvegicus) (UniProt P07943)
# Assay: Inhibition of rat lens aldose reductase at 50 uM
# Summary of the method: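 Enzyme partially purified from rat lenses. Each compound was tested at a single concentration of 50 μM, and percent inhibition was determined by the Hayman and Kinoshita method.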
row,SMILES,inhibition [%]
1,O=C1NOC(=O)C1CCOc1ccccc1 (configuration not stated),35
2,O=C1NOC(=O)C1CCS(=O)(=O)c1ccccc1 (configuration not stated),32
3,COc1ccccc1C1C(=O)NOC1=O (configuration not stated),0
4,O=C1NOC(=O)C12Cc1cccc3cccc(c13)C2,5.1
5,O=C1NOC(=O)C1c1ccccn1 (configuration not stated),6.5
6,O=C(O)CN1C(=O)c2cccc3cccc(c23)C1=O,87
7,COc1cccc(C2C(=O)NOC2=O)c1 (configuration not stated),75

# Second part, the molecule after the results:
row,inhibition [%],SMILES
1,37,O=C1NOC(=O)C1c1cccnc1 (configuration not stated)
2,16,CC(=O)Nc1ccc(C2(C)C(=O)NOC2=O)cc1 (configuration not stated)
3,80,O=C1NOC(=O)C1c1ccccc1C(F)(F)F (configuration not stated)
4,19,O=C1NOC(=O)C1CC[S+]([O-])c1ccccc1 (configuration not stated)

# Test system: not listed separately
# Assay: pKa value for the compound was determined
# Format: physicochemical
row,pKa,SMILES
1,7.85,O=C1NC(=O)[C@@]2(CCOc3ccc(F)cc32)N1 [SORBINIL]
